Laboratory results taken from ChEMBL document CHEMBL4017491, “Phthalazino[1,2-b]quinazolinones as p53 Activators: Cell Cycle Arrest, Apoptotic Response and Bak-Bcl-xl Complex Reorganization in Bladder Cancer Cells” (J Med Chem, 2017).
Active and inactive are the calls of the source. The calls are words filed in the database; no cut-off is given here.

Columns and labels:
[1] = test system: HepG2; assay: Antiproliferative activity against human HepG2 cells by MTT assay; type: functional, cell-based
In short: (§1)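 Cell lines cultured in RPMI 1640 with 10% FBS. Viability read by MTT (5 mg/mL, 4 h at 37 °C), with formazan dissolved in DMSO and absorbance taken at 490 nm. Viability (%) = A490 treated / A490 control × 100. IC50 taken from dose-response curves, from three independent experiments each run in triplicate.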

[2] = test system: T-24; assay: Antiproliferative activity against human T24 cells by MTT assay; type: functional, cell-based; in short: as §1
[3] = test system: NCI-H460; assay: Antiproliferative activity against human NCI-H460 cells by MTT assay; type: functional, cell-based; in short: as §1
[4] = test system: MGC-803; assay: Antiproliferative activity against human MGC803 cells by MTT assay; type: functional, cell-based; in short: as §1
[5] = test system: HeLa; assay: Antiproliferative activity against human HeLa cells by MTT assay; type: functional, cell-based; in short: as §1
[6] = test system: HepG2; assay: Antitumor activity against human HepG2 cells xenografted in BALB/C nude mouse assessed as tumor growth inhibition at 6 mg/kg, ip administered every 2 days for 16 days relative to control; type: functional; details: read-out: TGI
In short: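 Male BALB/C nude mice, 6 weeks old, given subcutaneous flank injection of 5 × 10^6 HepG2 cells; tumors of 80−200 mm3 randomized, n = 6/group. Dosing ip every other day, vehicle 5% DMSO in saline (v/v). Tumor length and width measured three times a week, volume V = lw2/2; growth inhibition expressed versus vehicle group. Body weight also recorded.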

[7] = target: Cellular tumor antigen p53 (Homo sapiens) (UniProt P04637); assay: Activation of p53 in human T24 cells assessed as p53 phosphorylation after 24 hrs by Western blot analysis; type: cell-based
Chain of Cellular tumor antigen p53 (Homo sapiens) (P04637 whole entry, looked up): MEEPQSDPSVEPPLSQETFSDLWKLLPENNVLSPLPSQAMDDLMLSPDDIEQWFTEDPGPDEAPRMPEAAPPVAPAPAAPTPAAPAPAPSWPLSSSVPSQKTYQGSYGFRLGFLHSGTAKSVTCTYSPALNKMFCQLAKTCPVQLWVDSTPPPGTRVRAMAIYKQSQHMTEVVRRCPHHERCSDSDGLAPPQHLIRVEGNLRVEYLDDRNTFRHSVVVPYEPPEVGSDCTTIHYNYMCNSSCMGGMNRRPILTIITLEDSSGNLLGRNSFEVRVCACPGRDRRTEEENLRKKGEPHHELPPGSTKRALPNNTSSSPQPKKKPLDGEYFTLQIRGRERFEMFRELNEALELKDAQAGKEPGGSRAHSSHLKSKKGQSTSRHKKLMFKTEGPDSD
In short: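 T24 cells, 3 × 10^5 per well, grown to 85−95% confluence, then exposed to 0−10 μM for 24 h. Whole-cell extracts in sample buffer run on SDS-polyacrylamide gels and transferred to nitrocellulose. Blots probed with primary antibodies and AP-linked anti-rabbit IgG, detected by ECL. Blots stripped and reprobed for β-actin as loading control.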

[8] = test system: T-24; assay: Effect on p53 expression in human T24 cells up to 10 uM after 24 hrs by Western blot analysis; type: functional, cell-based
In short: (§2)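 T24 cells (3 × 10^5 per well) grown to 85–95% confluence, then exposed 24 h to 0–10 μM. Whole-cell extracts run on SDS-PAGE and blotted to nitrocellulose. Probed with the indicated antibodies and AP-linked anti-rabbit IgG, with ECL detection. Blots stripped and reprobed for β-actin as loading control.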

[9] = test system: Escherichia coli; assay: Induction of DNA damage in Escherichia coli pBR322 DNA assessed as effect on mobility rate at 5 uM after 1 hr by DNA relaxation assay
In short: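 pBR322 plasmid DNA incubated 1 h with compound over 1−10 μM in 5 mM Tris-HCl, 50 mM NaCl, pH 7.2. Samples run on 1.5% agarose gel, stained with 0.5 μg·mL−1 ethidium bromide; conformation and migration rate compared with 1% DMSO plus plasmid (negative control) and ethidium bromide plus plasmid (positive control).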

[10] = test system: T-24; assay: Effect on p53 protein expression in human T24 cells at 10 uM after 24 hrs by Western blot analysis; type: functional, cell-based; in short: as §2

Row | Compound | IC50 [1] [µM] | IC50 [2] [µM] | IC50 [3] [µM] | IC50 [4] [µM] | IC50 [5] [µM] | inhibition in vivo at 6 mg/kg [6] [%] | Activity [7] | Activity [8] | Activity [9] | Activity [10]
1 | Cc1ccc2nc3c4ccccc4c(N4CCN(C)CC4)nn3c(=O)c2c1 | 55.2 | 60.5 | 70.6 | 34.2 | 85 |  |  |  |  | 
2 | CN(C)CCCNc1nn2c(=O)c3cc(F)ccc3nc2c2ccccc12 | 10.7 | 8.9 | 11.2 | 32.1 | 22.1 |  |  |  |  | 
3 | O=c1c2cc(Br)ccc2nc2c3ccccc3c(N3CCOCC3)nn12 | > 100 | > 100 | > 100 | > 100 | > 100 |  |  |  |  | 
4 | CN(C)CCCNc1nn2c(=O)c3cc(Br)ccc3nc2c2ccccc12 | 2.2 | 3.25 | 5.48 | 3.35 | 7.13 |  |  |  |  | 
5 | CN(C)CCCNc1nn2c(=O)c3cc(Cl)ccc3nc2c2ccccc12 | 8.78 | 9.83 | 10.5 | 13.9 | 15.7 |  |  |  |  | 
6 | O=c1c2cc(F)ccc2nc2c3ccccc3c(NCCCN3CCOCC3)nn12 | 45.1 | 18.8 | 52 | 79.1 | 60.6 |  |  |  |  | 
7 | CC[C@@]1(O)C(=O)OCc2c1cc1n(c2=O)Cc2cc3cc(O)ccc3nc2-1 [HYDROXYCAMPTOTHECIN] | 5.52 | 5.53 | 4.91 | 15.2 | 29.2 | 71.6 |  |  |  | 
8 | Cc1ccc2nc3c4ccccc4c(NCCCN(C)C)nn3c(=O)c2c1 | 7.82 | 7.28 | 9.7 | 5.24 | 13.6 |  |  |  |  | 
9 | CC(C)N(CCNc1nn2c(=O)c3cc(Br)ccc3nc2c2ccccc12)C(C)C | 11.7 | 12.7 | 13.6 | 10.6 | 11.4 |  |  |  |  | 
10 | O=c1c2cc(Br)ccc2nc2c3ccccc3c(NCCN3CCCCC3)nn12 | 4.14 | 3.81 | 7.85 | 4.48 | 2.01 |  |  |  |  | 
11 | CCOC(=O)CNc1nn2c(=O)c3cc(Br)ccc3nc2c2ccccc12 | > 100 | > 100 | > 100 | > 100 | > 100 |  |  |  |  | 
12 | CN1CCN(c2nn3c(=O)c4cc(Br)ccc4nc3c3ccccc23)CC1 | 41.1 | 77 | 43.7 | 40.4 | 73.5 |  |  |  |  | 
13 | Cc1ccc2nc3c4ccccc4c(NCCCN4CCOCC4)nn3c(=O)c2c1 | 24.1 | 9.78 | 21.6 | 20.7 | 24.2 |  |  |  |  | 
14 | CN1CCN(c2nn3c(=O)c4ccccc4nc3c3ccccc23)CC1 | 39.4 | 33.8 | 31.4 | 44.5 | 50.4 |  |  |  |  | 
15 | O=c1c2cc(Br)ccc2nc2c3ccccc3c(NCCN3CCOCC3)nn12 | 11.3 | 10.8 | 7.85 | 9.9 | 8.8 |  |  |  |  | 
16 | O=c1c2cc(Cl)ccc2nc2c3ccccc3c(N3CCOCC3)nn12 | > 100 | > 100 | > 100 | > 100 | > 100 |  |  |  |  | 
17 | CCCCNc1nn2c(=O)c3cc(Br)ccc3nc2c2ccccc12 | > 100 | > 100 | > 100 | > 100 | > 100 |  |  |  |  | 
18 | CN(C)CCCNc1nn2c(=O)c3ccccc3nc2c2ccccc12 | 11.5 | 14.5 | 17 | 10.7 | 20.2 |  | Dose-dependent effect | inactive |  | 

Row | Compound | IC50 [1] [µM] | IC50 [2] [µM] | IC50 [3] [µM] | IC50 [4] [µM] | IC50 [5] [µM] | inhibition in vivo at 6 mg/kg [6] [%] | Activity [7] | Activity [8] | Activity [9] | Activity [10]
19 | CCOC(=O)CCNc1nn2c(=O)c3cc(Br)ccc3nc2c2ccccc12 | > 100 | > 100 | > 100 | > 100 | > 100 |  |  |  |  | 
20 | O=c1c2cc(Br)ccc2nc2c3ccccc3c(NCCCN3CCOCC3)nn12 | 12.8 | 9.03 | 15.1 | 7.21 | 17.4 |  |  |  |  | 
21 | O=c1c2cc(Cl)ccc2nc2c3ccccc3c(NCCCN3CCOCC3)nn12 | 18.3 | 8.85 | 19.9 | 23.1 | 34.6 |  |  |  |  | 
22 | CN1CCN(c2nn3c(=O)c4cc(F)ccc4nc3c3ccccc23)CC1 | 51.9 | 34.8 | 77.7 | 26.1 | 44.9 |  |  |  |  | 
23 | CC[n+]1c(-c2ccccc2)c2cc(N)ccc2c2ccc(N)cc21 |  |  |  |  |  |  |  |  | Active | 
24 | Cc1ccc2nc3c4ccccc4c(NCCN(C)C)nn3c(=O)c2c1 | 4.97 | 2.12 | 5.69 | 5.65 | 3.41 |  |  |  |  | 
25 | CCN(CC)CCNc1nn2c(=O)c3cc(Br)ccc3nc2c2ccccc12 | 2.99 | 10.7 | 5.06 | 7.26 | 8.81 |  |  |  |  | 
26 | O=c1c2cc(Br)ccc2nc2c3ccccc3c(NCCN3CCCC3)nn12 | 5.21 | 6.43 | 6.84 | 4.15 | 3.71 |  |  |  |  | 
27 | CN(C)CCNc1nn2c(=O)c3cc(F)ccc3nc2c2ccccc12 | 4.68 | 4.62 | 7.49 | 6.6 | 7.92 |  |  |  |  | 
28 | CN(C)CCNc1nn2c(=O)c3ccccc3nc2c2ccccc12 | 10.2 | 7.47 | 12.1 | 8.71 | 13 |  |  |  |  | 
29 | CN(C)CCNc1nn2c(=O)c3cc(Cl)ccc3nc2c2ccccc12 | 4.89 | 3.46 | 5.11 | 4.82 | 5.6 |  |  |  |  | 
30 | O=c1c2ccccc2nc2c3ccccc3c(NCCCN3CCOCC3)nn12 | 30.5 | 27.9 | 40.2 | 14.5 | 53.8 |  |  |  |  | 
31 | O=c1c2cc(F)ccc2nc2c3ccccc3c(N3CCOCC3)nn12 | > 100 | > 100 | > 100 | > 100 | > 100 |  |  |  |  | 
32 | COc1ccc(C2=N[C@H](c3ccc(Cl)cc3)[C@H](c3ccc(Cl)cc3)N2C(=O)N2CCNC(=O)C2)c(OC(C)C)c1 |  |  |  |  |  |  |  |  |  | inactive
33 | CN1CCN(c2nn3c(=O)c4cc(Cl)ccc4nc3c3ccccc23)CC1 | 57.6 | 30.7 | 70.4 | 66.1 | > 100 |  |  |  |  | 
34 | Cc1ccc2nc3c4ccccc4c(N4CCOCC4)nn3c(=O)c2c1 | > 100 | > 100 | > 100 | > 100 | > 100 |  |  |  |  | 
35 | O=c1c2ccccc2nc2c3ccccc3c(N3CCOCC3)nn12 | 92.3 | > 100 | > 100 | > 100 | > 100 |  |  |  |  | 
